Results taken from ChEMBL document CHEMBL3797120, “Identification of 1,2,3-triazole derivatives that protect pancreatic β cells against endoplasmic reticulum stress-mediated dysfunction and death through the inhibition of C/EBP-homologous protein expression” (Bioorg Med Chem, 2016).
Activity calls are given as the source filed them. The rule behind the calls is not given here.

Key:
[1] = Inhibition of endoplasmic reticulum stress-mediated upregulation of CHOP mRNA expression in tunicamycin-treated rat INS-1 cells at 5 to 20 uM after 8 hrs by qRT-PCR method; type: functional, cell-based; conditions: INS1
Summary of the method: (§1)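 INS-1 cells seeded at 4 × 10⁵/well and treated with Tm 0.1 μg/ml plus compound, either for 8 h at indicated concentrations or for indicated times at 10 μM. CHOP mRNA was measured by qRT-PCR with rat primers, normalized to rat cyclophilin A, and reported as fold change.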

[2] = test system: INS1; test: Cytoprotective activity in endoplasmic reticulum stressed rat INS-1 cells assessed as rescue from tunicamycin-mediated reduction in cell viability at 10 uM after 72 hrs by CellTiter-Glo assay relative to control; type: functional
Summary of the method: (§2)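 INS-1 cells seeded at 3 × 10³/well and exposed for 72 h to Tm 0.1 μg/ml plus compound. Viability measured as ATP by CellTiter-Glo. Tm alone was set to 0% and DMSO without Tm to 100% rescue. Values are the mean of three experiments. EC50 was derived for survival.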

[3] = test system: INS1; test: Cytoprotective activity in endoplasmic reticulum stressed rat INS-1 cells assessed as rescue from tunicamycin-mediated reduction in cell viability at 5 uM after 72 hrs by CellTiter-Glo assay relative to control; type: functional; summary of the method: as §2
[4] = test system: INS1; test: Cytoprotective activity in endoplasmic reticulum stressed rat INS-1 cells assessed as rescue from tunicamycin-mediated reduction in cell survival after 72 hrs by CellTiter-Glo assay; conditions: INS1, 72 h
[5] = test system: HEK293; test: Inhibition of endoplasmic reticulum stress-mediated upregulation of CHOP mRNA expression in tunicamycin-treated HEK293 cells after 2 to 8 hrs by qRT-PCR method; type: functional, cell-based; conditions: Homo sapiens
Summary of the method: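 HEK293 cells seeded at 4 × 10⁵/well and treated with Tm 1 μg/ml plus 20 μM compound or DMSO for the indicated times. CHOP mRNA was measured by qRT-PCR (2 μg RNA reverse transcribed), normalized to human cyclophilin A, and reported as fold change. Means ± SD of triplicates.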

[6] = test system: HEK293; test: Inhibition of endoplasmic reticulum stress-mediated upregulation of CHOP gene expression in tunicamycin-treated HEK293 cells after 24 hrs by bright-glo luciferase reporter gene assay; type: functional, cell-based; conditions: Homo sapiens, HEK293, 24 h
Summary of the method: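 HEK293 cells stably carrying a CHOP promoter-luciferase reporter were seeded at 7 × 10³/well and incubated 16 h. Compound at indicated concentrations and Tm 1 μg/mL were added, and luciferase read by Bright-Glo 24 h later. IC50 determined for CHOP-Luc inhibition.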

[7] = test system: INS1; test: Cytoprotective activity in endoplasmic reticulum stressed rat INS-1 cells assessed as rescue from tunicamycin-mediated reduction in cell viability at 40 uM after 72 hrs by CellTiter-Glo assay relative to control; type: functional; summary of the method: as §2
[8] = test system: INS1; test: Cytoprotective activity in endoplasmic reticulum stressed rat INS-1 cells assessed as rescue from tunicamycin-mediated reduction in cell viability at 20 uM after 72 hrs by CellTiter-Glo assay relative to control; type: functional; summary of the method: as §2
[9] = Inhibition of endoplasmic reticulum stress-mediated upregulation of CHOP mRNA expression in tunicamycin-treated rat INS-1 cells at 20 uM after 2 to 8 hrs by qRT-PCR method; type: functional, cell-based; conditions: INS1
[10] = Inhibition of endoplasmic reticulum stress-mediated upregulation of CHOP mRNA expression in tunicamycin-treated rat INS-1 cells at 10 uM after 2 to 8 hrs by qRT-PCR method; type: functional, cell-based; conditions: INS1; summary of the method: as §1

SMILES: CCc1ccc(-n2nnc(C(=O)Nc3ccc(C(=O)O)cc3)c2C)cc1
- inhibition [1]: inactive
- %max [2]: 0%

SMILES: CCc1ccc(-n2nnc(C(=O)Nc3ccc(Cl)cc3Cl)c2C)cc1
- %max [2]: 12%

SMILES: Cc1c(C(=O)Nc2cccc(F)c2)nnn1-c1ccc(C(C)C)cc1
- %max [3]: 33%
- EC50 [4]: 1.3 µM
- inhibition [5]: Active
- IC50 [6]: 0.013 µM

SMILES: COc1ccccc1-n1nnc(C(=O)Nc2c(C)cccc2C)c1C
- %max [2]: 28%
- EC50 [4]: 0.6 µM

SMILES: Cc1cccc(C)c1NC(=O)c1nnn(-c2ccccc2Cl)c1C
- %max [7]: 44%
- EC50 [4]: 9.1 µM

SMILES: Cc1ccccc1NC(=O)c1nnn(-c2ccccc2F)c1C
- %max [7]: 40%
- EC50 [4]: 8 µM

SMILES: Cc1c(Cl)cccc1NC(=O)c1nnn(-c2ccccc2F)c1C
- %max [8]: 92%
- EC50 [4]: 6.5 µM

SMILES: CCc1ccc(-n2nnc(C(=O)Nc3ccc(OC)cc3)c2C)cc1
- %max [3]: 21%

SMILES: Cc1ccc(-n2nnc(C(=O)Nc3cccc(Cl)c3C)c2C)c(C)c1
- %max [2]: 92%
- EC50 [4]: 2.5 µM

SMILES: Cc1c(C(=O)Nc2ccc(F)cc2)nnn1-c1ccc(C(C)C)cc1
- %max [2]: 29%
- EC50 [4]: 3.5 µM

SMILES: Cc1ccccc1NC(=O)c1nnn(-c2ccc(C(C)C)cc2)c1C
- %max [2]: 54%
- EC50 [4]: 2.6 µM

SMILES: CCOc1ccccc1-n1nnc(C(=O)Nc2cccc(Cl)c2C)c1C
- %max [8]: 52%
- EC50 [4]: 8.7 µM

SMILES: Cc1c(Cl)cccc1NC(=O)c1nnn(-c2ccc(F)cc2)c1C
- %max [8]: 87%
- EC50 [4]: 8.4 µM

SMILES: Cc1c(Cl)cccc1NC(=O)c1nnn(-c2ccccc2Cl)c1C
- %max [8]: 94%
- EC50 [4]: 3.1 µM
- inhibition [9]: Active

SMILES: Cc1ccc(-n2nnc(C(=O)Nc3ccccc3C)c2C)cc1C
- %max [2]: 56%
- EC50 [4]: 3.1 µM

SMILES: Cc1cccc(C)c1NC(=O)c1nnn(-c2cccc(Cl)c2C)c1C
- %max [7]: 88%
- EC50 [4]: 9 µM

SMILES: CCc1ccc(-n2nnc(C(=O)Nc3cc(C)ccc3C)c2C)cc1
- %max [2]: 90%
- EC50 [4]: 1.6 µM
- inhibition [10]: Active

SMILES: CCc1cccc(C)c1NC(=O)c1nnn(-c2ccccc2OC)c1C
- %max [8]: 38%
- EC50 [4]: 1 µM

SMILES: CCc1ccc(-n2nnc(C(=O)Nc3cccc(Cl)c3C)c2C)cc1
- %max [2]: 88%
- EC50 [4]: 7.8 µM

SMILES: Cc1ccc(-n2nnc(C(=O)Nc3c(C)cccc3C)c2C)cc1
- %max [8]: 73%
- EC50 [4]: 1.7 µM

SMILES: CCc1ccc(-n2nnc(C(=O)Nc3cccc(C)c3)c2C)cc1
- %max [3]: 72%
- EC50 [4]: 2.1 µM

SMILES: CCc1cccc(C)c1NC(=O)c1nnn(-c2ccccc2Cl)c1C
- %max [7]: 55%
- EC50 [4]: 2.5 µM

SMILES: CCc1cccc(C)c1NC(=O)c1nnn(-c2ccc(F)cc2)c1C
- %max [8]: 28%

SMILES: CCc1ccc(-n2nnc(C(=O)Nc3ccc(C(=O)OC)cc3)c2C)cc1
- inhibition [1]: inactive
- %max [2]: 14%

SMILES: Cc1cccc(C)c1NC(=O)c1nnn(-c2ccc(Cl)cc2)c1C
- %max [7]: 57%
- EC50 [4]: 5.2 µM

SMILES: Cc1c(C(=O)Nc2ccccc2)nnn1-c1ccccc1
- %max [8]: 12%
- EC50 [4]: 9.5 µM
- IC50 [6]: 1.5 µM

SMILES: COc1ccc(-n2nnc(C(=O)Nc3cccc(Cl)c3C)c2C)cc1
- %max [8]: 81%
- EC50 [4]: 5.2 µM

SMILES: CCc1ccc(-n2nnc(C(=O)Nc3ccc(NC(C)=O)cc3)c2C)cc1
- %max [2]: 15%

SMILES: Cc1ccc(-n2nnc(C(=O)Nc3cccc(Cl)c3C)c2C)cc1
- %max [2]: 56%
- EC50 [4]: 2.8 µM

SMILES: CCc1ccc(-n2nnc(C(=O)Nc3ccccc3CC)c2C)cc1
- %max [2]: 91%
- EC50 [4]: 4.2 µM

SMILES: CCc1ccc(-n2nnc(C(=O)Nc3c(C)cccc3C)c2C)cc1
- %max [8]: 80%
- EC50 [4]: 4.6 µM

SMILES: CCc1cccc(C)c1NC(=O)c1nnn(-c2ccc(OC)cc2)c1C
- %max [8]: 39%

SMILES: Cc1c(C(=O)Nc2ccccc2F)nnn1-c1ccc(C(C)C)cc1
- %max [3]: 29%
- EC50 [4]: 2.1 µM
- IC50 [6]: 0.035 µM

SMILES: CCc1ccc(-n2nnc(C(=O)Nc3ccccc3C)c2C)cc1
- %max [2]: 62%
- EC50 [4]: 3.2 µM

SMILES: CCc1ccc(-n2nnc(C(=O)Nc3ccc(F)cc3)c2C)cc1
- %max [2]: 82%
- EC50 [4]: 2.7 µM

SMILES: CCc1cccc(C)c1NC(=O)c1nnn(-c2cccc(Cl)c2C)c1C
- %max [2]: 97%
- inhibition [9]: Active

SMILES: CCc1ccc(-n2nnc(C(=O)Nc3ccccc3Cl)c2C)cc1
- %max [3]: 19%
- EC50 [4]: 0.6 µM

SMILES: CCOc1ccccc1-n1nnc(C(=O)Nc2c(C)cccc2CC)c1C
- %max [7]: 50%

SMILES: CCc1cccc(C)c1NC(=O)c1nnn(-c2ccc(C)cc2)c1C
- %max [7]: 82%

SMILES: CCc1cccc(C)c1NC(=O)c1nnn(-c2ccccc2)c1C
- %max [7]: 36%
- EC50 [4]: 5.8 µM

SMILES: CCc1cccc(C)c1NC(=O)c1nnn(-c2ccc(Cl)cc2)c1C
- %max [7]: 66%

SMILES: CCc1ccc(-n2nnc(C(=O)Nc3cccc(OC)c3)c2C)cc1
- %max [2]: 31%
- EC50 [4]: 3.7 µM

SMILES: Cc1cccc(C)c1NC(=O)c1nnn(-c2ccccc2F)c1C
- %max [7]: 23%
- EC50 [4]: 1.4 µM

SMILES: CCCCc1ccc(-n2nnc(C(=O)Nc3ccccc3F)c2C)cc1
- %max [2]: 30%
- EC50 [4]: 3.5 µM

SMILES: Cc1cccc(NC(=O)c2nnn(-c3ccc(C(C)C)cc3)c2C)c1
- %max [2]: 35%
- EC50 [4]: 3.2 µM

SMILES: CCc1ccc(-n2nnc(C(=O)Nc3ccc(C)cc3)c2C)cc1
- %max [2]: 18%

SMILES: Cc1c(C(=O)Nc2ccccc2)nnn1-c1ccccc1F
- %max [7]: 31%
- EC50 [4]: 23 µM
- IC50 [6]: 1.1 µM
